From PubChem BioAssay AID504382 (The Scripps Research Institute Molecular Screening Center, 2011)
The campaign covered roughly 2,500 compounds. About 460 (18%) were called active. Not all results are given here. Values without a mark were called inactive.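 How the source made its calls: active means mean activation above a cutoff of low control average plus 3 SD from the earlier screen (cut at about 12% in these data); inactive means the rest.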

assay: IANBD-channel fluorescence artefacts in buffer – biochemical, artefact control for cardiac RTF calcium sensitizer project, confirmation (AID 504382); conditions: IANBD fluorescence interference counterscreen, EC20 Ca2+, at 7.2 µM, active compounds read high, scaled: EC20 calcium 0, EC100 calcium 100
How it was run: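 timing = compound incubation 15 min at 25 °C before fluorescence reading | technique = fluorescence at 480 nm excitation, 540 nm emission | evaluation = interference relative to controls | replication = triplicate wells per compound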

Question: Which fluorescence artifact activation does the source give for CCCOc1ccc(C2C(C(=O)/C=C/c3ccco3)=C(O)C(=O)N2CCN2CCOCC2)cc1OC (configuration not stated) here?
Answer: 9.14%

Question: For Cc1ccc(C(C(=O)NC2CCCC2)N(C(=O)Cc2cccs2)c2cccc(C)c2C)o1 (configuration not stated), which fluorescence artifact activation is on record?
Answer: 0%

Question: With C(=Cc1c[nH]c2ccccc12)c1nccc2ccccc12 as the molecule, how does the fluorescence artifact activation read?
Answer: 1.55%

Question: Which fluorescence artifact activation does the source give for N#CC1=C(N)SC(N)=C(C#N)C1c1cccc(O)c1 here?
Answer: 0.07%

Question: For N#C/C(=C\c1ccc(Sc2ccc(Cl)cc2)o1)c1nc2ccccc2[nH]1, which fluorescence artifact activation is on record?
Answer: -0.03%

Question: With CCC1Oc2ccc(C)cc2N(CC(=O)NCc2cccs2)C1=O (configuration not stated) as the molecule, how does the fluorescence artifact activation read?
Answer: -0.08%

Question: Which fluorescence artifact activation does the source give for O=C(NCc1ccco1)c1cc(-c2cccc(Cl)c2)on1 here?
Answer: 0.3%

Question: Which fluorescence artifact activation does the source give for O=C1c2cccc3c(N4CCCCC4)ccc(c23)C(=O)N1c1cccc(O)c1 here?
Answer: 6.35%

Question: For COc1ccccc1NS(=O)(=O)c1ccccc1C#N, which fluorescence artifact activation is on record?
Answer: -0.04%

Question: Which fluorescence artifact activation does the source give for CCSc1cc(N2CCCC2)nc(-c2ccc(Cl)cc2)n1 here?
Answer: 0.62%

Question: Which fluorescence artifact activation does the source give for CCOc1cc(N(CC)CC)ccc1/C=C(/C#N)c1nc2ccccc2[nH]1 here?
Answer: 0.26%

Question: For Cn1cc(C2=C(c3ccc(Cl)cc3Cl)C(=O)NC2=O)c2ccccc21, which fluorescence artifact activation is on record?
Answer: 12.7% (active)

Question: For O=C(Nc1ccc(C(=O)N2CCOCC2)cc1)Nc1cccc(Cl)c1, which fluorescence artifact activation is on record?
Answer: 8.09%

Question: Which fluorescence artifact activation does the source give for CCN(CC)S(=O)(=O)c1ccc2c(c1)nc(CCC(=O)Nc1ccc3c(c1)OCO3)n2C here?
Answer: 0.09%

Question: For Cc1cc(/C=C2/C(=O)N(C)C(=S)N2C)ccc1N1CCCC1, which fluorescence artifact activation is on record?
Answer: 23.6% (active)

Question: Which fluorescence artifact activation does the source give for CCN1/C(=C\C=C(C(C)=O)C(C)=O)Sc2ccccc21 here?
Answer: 0.42%

Question: Which fluorescence artifact activation does the source give for CCOC(=O)Cc1csc(N(C)C)n1 here?
Answer: 0.08%

Question: With CCOc1cc(C#N)ccc1OCC(=O)N1CCc2ccccc2C1 as the molecule, how does the fluorescence artifact activation read?
Answer: 0.13%

Question: With CC(=NNC(=O)c1ccncc1)c1ccc2ccccc2c1O as the molecule, how does the fluorescence artifact activation read?
Answer: 0.08%

Question: Which fluorescence artifact activation does the source give for Nc1c(C(=O)c2ccc(Cl)cc2)sc2nsc(SCCN3CCOCC3)c12 here?
Answer: 0.08%

Question: Which fluorescence artifact activation does the source give for CCN1CC=C2C(C#N)=C(N)C(C#N)(C#N)[C@H](c3cccc(OC)c3OC)[C@H]2C1 here?
Answer: 0.43%

Question: Which fluorescence artifact activation does the source give for CCN(CC)c1ccc(/C=C(\C#N)C(N)=S)cc1 here?
Answer: 16.2% (active)

Question: For CCOC(=O)c1cc(C#N)c(SCC(=O)c2cc(C#N)c(SC)nc2C)[nH]c1=O, which fluorescence artifact activation is on record?
Answer: 6.31%

Question: With COc1ccc(/C=C2\Oc3cc(OCC(=O)N4CCC[C@H]4CO)ccc3C2=O)c(OC)c1 as the molecule, how does the fluorescence artifact activation read?
Answer: 0.23%

Question: For CC1=CC=CN2CC(O)CN=C12 (configuration not stated), which fluorescence artifact activation is on record?
Answer: 3.77%

Question: For O=C(NCc1ccco1)C1CC(c2c(Cl)cccc2Cl)=NO1 (configuration not stated), which fluorescence artifact activation is on record?
Answer: -0.09%

Question: Which fluorescence artifact activation does the source give for COc1ccccc1N1C(C)=CC(=C(C#N)c2nc3ccccc3s2)C=C1C here?
Answer: 0.18%

Question: With CCN(CC)c1ccc2cc(C=O)c(=O)oc2c1 as the molecule, how does the fluorescence artifact activation read?
Answer: 5.57%

Question: Which fluorescence artifact activation does the source give for CCN(CC)c1ccc2cc(S(=O)(=O)c3ccc(Cl)cc3)c(=O)oc2c1 here?
Answer: 156% (active)

Question: For CCc1ccc[n+](-c2[nH]c(=O)sc2/C=N/NC([S-])=Nc2ccccc2)c1, which fluorescence artifact activation is on record?
Answer: 19.1% (active)

Question: For COc1ccc(/C=[N+](\[O-])C2N(c3ccccc3)C(=S)SC2(C)C)cc1OC (configuration not stated), which fluorescence artifact activation is on record?
Answer: 0.2%

Question: Which fluorescence artifact activation does the source give for Cc1ccc(C(=O)N/C(=C/c2ccc(-c3ccc([N+](=O)[O-])cc3)o2)C(=O)NCCCN(C)C)cc1 here?
Answer: 0.29%

Question: With O=[N+]([O-])c1ccc(C2=NN(c3ccccc3)C(c3ccco3)C2)cc1 (configuration not stated) as the molecule, how does the fluorescence artifact activation read?
Answer: -0.01%

Question: With COc1cccc(F)c1C(=O)NC(=O)Nc1ccc2nc(C)oc2c1 as the molecule, how does the fluorescence artifact activation read?
Answer: 42.8% (active)

Question: With CN(C)c1ccc(/C=C/c2cc[n+](C)c3ccccc23)cc1 as the molecule, how does the fluorescence artifact activation read?
Answer: 0.06%

Question: With Nc1ccc2c3c(cccc13)CC2 as the molecule, how does the fluorescence artifact activation read?
Answer: 0.07%

Question: For Cn1c2c(c(=O)n(C)c1=O)C(C(F)(F)F)(C(F)(F)F)N=C(CCC1CCCCC1)N2, which fluorescence artifact activation is on record?
Answer: 0.01%

Question: Which fluorescence artifact activation does the source give for O=c1[nH]ncc2c3ccccc3n(Cc3cccc(Cl)c3)c12 here?
Answer: -0.06%

Question: Which fluorescence artifact activation does the source give for Cc1c(N2C(=O)/C(=C\c3ccc(N(C)C)cc3)N(C)C2=S)c(=O)n(-c2ccccc2)n1C here?
Answer: 0.17%

Question: With CCCC(NC(=O)CCc1c(C)c2cc3c(-c4ccccc4)coc3cc2oc1=O)C(=O)O (configuration not stated) as the molecule, how does the fluorescence artifact activation read?
Answer: 35.8% (active)

Question: For COC(=O)c1cc(NC(=O)c2ccccc2)c(=O)oc1/C=C/Nc1ccc(Oc2ccccc2)cc1, which fluorescence artifact activation is on record?
Answer: 18.6% (active)

Question: For Cn1cc(/C=C2\SC(=S)N(NC(=O)c3ccccc3)C2=O)c2ccccc21, which fluorescence artifact activation is on record?
Answer: 2.64%

Question: With CCCCCCn1c(=O)[nH]c2nc3cc(N)c(C)cc3nc2c1=O as the molecule, how does the fluorescence artifact activation read?
Answer: 45.6% (active)

Question: Which fluorescence artifact activation does the source give for CCCOc1ccc(Cn2c(=O)oc3ccc(C)cc32)cc1OC here?
Answer: 6.44%

Question: Which fluorescence artifact activation does the source give for O=C(O)c1ccc(-n2c(/C=C/c3cccc([N+](=O)[O-])c3)nc3ccccc3c2=O)cc1 here?
Answer: 0.47%

Question: For CCOc1ccc2nc3cc(NCc4ccc(OC)cc4)ccc3c(N)c2c1, which fluorescence artifact activation is on record?
Answer: 0.41%

Question: For COC(=O)c1ccc(NC(=O)c2cccc(OC)c2)cc1, which fluorescence artifact activation is on record?
Answer: 0.1%
